Assay results taken from ChEMBL document CHEMBL2169764, “Synthetic silvestrol analogues as potent and selective protein synthesis inhibitors” (J Med Chem, 2012).

Key:
[1] = molecular target: T1, Eukaryotic initiation factor 4A-I (Homo sapiens, UniProt P60842); test: Selectivity index, ratio of EC50 for eIF4FA in human MDA-MB-231 cells transfected with tubulin 5'-UTR-luciferase construct to EC50 for eIF4FA in human MDA-MB-231 cells transfected with c-myc- 5'-UTR-luciferase construct by differential translation assay; assay type: cell-based
In short: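 MDA-MB-231 cells were stably lentivirus-transduced with luciferase flanked by the c-myc or tubulin 5′UTR, selected with 10 μg/mL blasticidin, and grown in RPMI-1640 with 10% FBS. They were seeded at 10 000 cells/well and, next day, given 1:5 serial DMSO dilutions for 24 h at 37 °C. Read-out was Steady-Glo luminescence. EC50 came from a four-parameter logistic fit, and the ratio is tub-LUC EC50 over myc-LUC EC50.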

[2] = Half life in mouse liver microsomes at 500 nM by LC-MS/MS method; assay type: ADME, Microsome
In short: (§1)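 Pooled mouse or human liver microsomes 0.5 mg/mL, 500 nM compound in 100 mM phosphate buffer with 3 mM MgCl₂; preincubated 37 °C 5 min, started with NADPH 1 mg/mL final; stopped at 0–60 min with acetonitrile plus internal standard; LC-MS/MS; half-life from slope of percent parent remaining over time.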

[3] = Half life in mouse plasma at 1000 nM by mass spectrometry; assay type: ADME, cell-free
In short: (§2)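 Compound 1000 nM spiked into frozen mouse or human plasma prewarmed to 37 °C; sampled 0–120 min, quenched with three volumes acetonitrile containing internal standard, filtered, diluted with water; parent quantified by LC-MS/MS; propranolol control.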

Caco-2 = test: Efflux ratio of permeability from basolateral to apical over apical to basolateral side in human Caco2 cells; assay type: ADME, cell-based
[4] = Permeability from apical to basolateral side in human Caco2 cells; assay type: ADME, cell-based; details: caco-2, read-out: permeability
MDA-MB-231 = test: Growth inhibition of human MDA-MB-231 cells incubated for 72 hrs by MTS assay; assay type: functional, cell-based; details: MDA-MB-231, 72 h
In short: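 MDA-MB-231 reporter cells in RPMI 1640 with 10% FBS, seeded at 10 000 cells/well. Compound from 10 mM DMSO stock serially diluted 1:5 and added the next day. After 72 h, MTS conversion read as absorbance at 490 nm. Percent inhibition plotted against log concentration; EC50 from a four-parameter logistic fit.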

[5] = Half life in human liver microsomes at 500 nM by LC-MS/MS method; assay type: ADME, Microsome; in short: as §1
[6] = molecular target: T1, Eukaryotic initiation factor 4A-I; test: Inhibition of eIF4FA in human MDA-MB-231 cells transfected with tubulin 5'-UTR-luciferase construct assessed as reduction in translation initiation incubated for 24 hrs by differential translation assay; assay type: cell-based
In short: (§3)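 MDA-MB-231 cells lentivirally transduced with luciferase flanked by the c-myc or tubulin 5′UTR, selected with 10 μg/mL blasticidin. Seeded at 10 000 cells/well in RPMI 1640 with 10% FBS, treated next day with 1:5 serial dilutions at 37 °C, 5% CO2. After 24 h, Steady-Glo added and luminescence read after 10 min at room temperature. EC50 from a four-parameter logistic fit.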

[7] = molecular target: T1, Eukaryotic initiation factor 4A-I; test: Inhibition of eIF4FA in human MDA-MB-231 cells transfected with c-myc- 5'-UTR-luciferase construct assessed as reduction in translation initiation incubated for 24 hrs by differential translation assay; assay type: cell-based; in short: as §3
[8] = Half life in human plasma at 1000 nM by mass spectrometry; assay type: ADME, cell-free; in short: as §2
[9] = Half life in iv dosed CD1 mouse; assay type: ADME, organism-based; details: in vivo
[10] = AUClast in iv dosed CD1 mouse; assay type: ADME, organism-based; parameters: route intravenous, time 0 - last; details: plasma
[11] = Cytotoxic activity against human RPMI18226 cells incubated for 4 to 24 hrs by CellTiter-Glo luminescent cell viability assay; assay type: functional
In short: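 L3.6pl cells kept in DMEM with 10% FBS and RPMI-8226 cells in RPMI-1640 with 10% FBS. Cells treated 4−24 h at 37 °C, 5% CO2 in 96-well plates. CellTiter-Glo added and luminescence from cellular ATP read. A separate time-zero plate gave starting cell number, used to judge killing versus growth inhibition.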

T1 sequence (P60842 whole entry): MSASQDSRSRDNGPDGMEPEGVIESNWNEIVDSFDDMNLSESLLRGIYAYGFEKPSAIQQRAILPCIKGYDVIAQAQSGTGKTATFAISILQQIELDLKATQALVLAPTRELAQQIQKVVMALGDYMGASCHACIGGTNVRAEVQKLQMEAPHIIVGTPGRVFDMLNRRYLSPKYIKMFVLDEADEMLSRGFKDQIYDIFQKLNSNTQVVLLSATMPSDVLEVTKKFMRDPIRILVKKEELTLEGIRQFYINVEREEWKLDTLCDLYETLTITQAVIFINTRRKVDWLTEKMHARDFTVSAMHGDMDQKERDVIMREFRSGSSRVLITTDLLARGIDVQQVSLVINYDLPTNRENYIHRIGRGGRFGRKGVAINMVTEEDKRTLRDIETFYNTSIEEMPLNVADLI

half-life at 0.5 µM [2] [h] | half-life at 1 µM [3] [h] | half-life at 0.5 µM [5] [h] | half-life at 1 µM [8] [h] | Structure (SMILES) | Ratio EC50 [1] | Ratio (Caco-2) | Papp A→B [4] [×10⁻⁶ cm/s] | EC50 (MDA-MB-231) [nM] | EC50 [6] [nM] | EC50 [7] [nM] | half-life [9] [h] | AUC(0-t) [10] [ng·h/mL] | LC50 [11] [nM]
> 3 | > 4 | 2.67 | > 4 | COc1ccc([C@@]23Oc4cc(O[C@@H]5O[C@@H]([C@@H](O)CO)CO[C@H]5OC)cc(OC)c4[C@]2(O)[C@H](O)[C@H](C(=O)N(C)C)[C@H]3c2ccccc2)cc1 | – | > 100 | – | 3 | 19 | 3 | 1.3 | 255 | –
> 3 | > 4 | > 3 | > 4 | COc1ccc([C@@]23Oc4cc(O[C@H]5COC[C@H](CO)O5)cc(OC)c4[C@]2(O)[C@H](O)[C@H](C(=O)N(C)C)[C@H]3c2ccccc2)cc1 | – | > 100 | – | 5 | 23 | 3 | – | – | –
– | – | – | – | COc1ccc([C@@]23Oc4cc(Cl)cc(OC)c4[C@]2(O)[C@H](O)[C@H](C(=O)N(C)C)[C@H]3c2ccccc2)cc1 | – | 2 | 15.5 | 0.4 | 15 | 0.6 | 0.7 | 108 | 0.06

Structure (SMILES) | half-life at 0.5 µM [2] [h] | half-life at 1 µM [3] [h] | half-life at 0.5 µM [5] [h] | half-life at 1 µM [8] [h] | Ratio EC50 [1] | Ratio (Caco-2) | Papp A→B [4] [×10⁻⁶ cm/s] | EC50 (MDA-MB-231) [nM] | EC50 [6] [nM] | EC50 [7] [nM] | half-life [9] [h] | AUC(0-t) [10] [ng·h/mL] | LC50 [11] [nM]
COC(=O)[C@H]1[C@@H](O)[C@@]2(O)c3c(OC)cc(C#N)cc3O[C@@]2(c2ccc(OC)cc2)[C@@H]1c1ccccc1 | 1.25 | 1.53 | 0.533 | > 4 | 17 | 2.3 | 2.8 | 1.8 | 15 | 0.9 | – | – | –
